Experimental data taken from PubChem BioAssay.
Activity calls are given as the source filed them.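 The calls were made as follows, unless noted: active = inhibition above 20% together with a positive visual image hit; inconclusive = visual image hit but inhibition not above 20%; inactive = no visual image hit.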

Key:
[1] = inhibitors of TNFa-induced NFkB p65 translocation, primary screen, imaging, HUVEC, MLSMR starter and 10KST1 sets (AID 438); details: HUVEC TNFa-induced p65 nuclear translocation; cell count: measured here: nuclei count (cytotoxicity indicator), at 2.08 µM; inhibition: at 2 µM, stronger effect = higher value, 0% TNFa-plus-vehicle, 100% no-TNFa wells;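 also: compound added about 3h40 before a 20 min TNFalpha stimulation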;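 as to inhibition: signal is the nuclear over cytoplasmic p65 intensity ratio per well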
[2] = reduction of polyQ htt aggregates in cells – imaging, exon1htt(103Q)mCFP cells, high-content imaging, primary screen (AID 483;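 active = visual image review flags a hit and inhibition of aggregation exceeds 20%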;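 also: compound exposure lasted 3 days before fixation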;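 as to nuclei count: percent of the per-plate median nuclei count of sample wells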); details: exon1htt(103Q)mCFP cell line, aggregate imaging, at 2 µM; inhibition of aggregation: stronger effect = higher value; nuclei count: measured here: cell count, toxicity
[3] = endothelial E-selectin expression blockers – imaging, HUVEC, immunofluorescence, MLSMR starter and 10KST1 sets, primary screen (AID 487;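 active = visually confirmed hit in the image check and inhibition above 20%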;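 as to inhibition: signal is fraction of cell area covered by stained E-selectin grains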;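 as to nuclei count: 100% = median nuclei count of all wells on the same plate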); details: HUVEC TNFalpha-induced E-selectin immunofluorescence imaging, at 2 µM; inhibition: stronger effect = higher value; nuclei count: measured here: cell number, toxicity
[4] = molecular target: Voltage-gated potassium channel subunit beta-2 (Rattus norvegicus) (UniProt P62483); experiment: inhibitors of rat Kvbeta2 reductase activity – biochemical, NADPH fluorescence, primary screen (AID 622;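 active = fluorescence slope higher than the sample average by over 3 SD, cut at about -0.22 in these data, passing the limit was not always enough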;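 also: slope of raw intensity against log time taken from 70 to 1610 s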); details: recombinant KvBeta, 4-cyanobenzaldehyde reduction, at 10 µM, stronger effect = higher value
Sequence of Voltage-gated potassium channel subunit beta-2 (Rattus norvegicus) (P62483 whole entry, looked up): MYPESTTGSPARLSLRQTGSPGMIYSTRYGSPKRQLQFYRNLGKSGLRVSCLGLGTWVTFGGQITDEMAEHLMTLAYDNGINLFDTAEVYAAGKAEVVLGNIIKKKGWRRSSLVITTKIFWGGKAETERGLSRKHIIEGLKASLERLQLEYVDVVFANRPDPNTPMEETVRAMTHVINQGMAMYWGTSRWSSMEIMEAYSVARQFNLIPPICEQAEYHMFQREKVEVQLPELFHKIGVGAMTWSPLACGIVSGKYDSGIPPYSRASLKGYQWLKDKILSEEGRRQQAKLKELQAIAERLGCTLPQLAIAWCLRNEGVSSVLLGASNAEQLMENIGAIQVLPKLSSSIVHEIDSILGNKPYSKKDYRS

[5] = molecular target: Voltage-gated potassium channel subunit beta-2 (Rattus norvegicus) (UniProt P62483); experiment: enhancers of rat Kvbeta2 NADPH turnover – biochemical, NADPH fluorescence, primary screen (AID 623;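 active = NADPH fluorescence slope more negative than the mean of all samples by about 3 SD, 99.7% confidence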;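 also: fluorescence intensity change per second fitted from 20 to 320 s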); details: Recombinant KvBeta, NADPH fluorescence decrease slope, 10 min; at 10 µM; stronger effect = lower value
[6] = molecular target: Muscarinic acetylcholine receptor M4 (Homo sapiens) (UniProt P08173); experiment: M4-linked GIRK flux change, two-sided – cell-based, HEK293 M4/GIRK, thallium flux, BTC-AM, M4 allosteric agonist project, primary screen (AID 625;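 active = fluorescence slope after compound addition differing from the mean of all tested samples at 99.7% confidence, mostly higher but some lower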;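 also: thallium influx through GIRK channels coupled to M4 in HEK293 cells with BTC-AM dye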); details: at 10 µM, actives lie on both sides
Sequence of Muscarinic acetylcholine receptor M4 (Homo sapiens) (P08173 whole entry, looked up): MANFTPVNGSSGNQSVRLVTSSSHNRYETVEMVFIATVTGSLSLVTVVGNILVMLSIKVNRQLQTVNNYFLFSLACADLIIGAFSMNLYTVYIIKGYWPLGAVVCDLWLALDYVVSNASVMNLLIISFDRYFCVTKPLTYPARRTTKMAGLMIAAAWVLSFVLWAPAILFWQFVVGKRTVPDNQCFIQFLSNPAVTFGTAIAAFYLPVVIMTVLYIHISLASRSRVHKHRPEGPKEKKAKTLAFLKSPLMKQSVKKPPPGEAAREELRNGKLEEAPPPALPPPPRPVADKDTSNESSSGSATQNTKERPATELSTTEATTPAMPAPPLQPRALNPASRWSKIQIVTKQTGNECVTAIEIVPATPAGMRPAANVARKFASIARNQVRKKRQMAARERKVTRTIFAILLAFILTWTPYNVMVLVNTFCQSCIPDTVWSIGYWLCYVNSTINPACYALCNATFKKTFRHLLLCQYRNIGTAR
Method in brief: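 Material: HEK293 cells with M4 receptor and GIRK channels; Times: cells overnight at 37 °C, BTC-AM loading 1 h, reads 2 min total; Technique: kinetic BTC-AM fluorescence sampled at 1 Hz, 10 s pre-addition baseline; Read-out basis: slope over 15–24 s of trace normalized to starting intensity; Controls: carbachol positive, DMSO negative.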

[7] = blockers of RIG-like receptor reporter activation – cell-based, Sendai virus stimulus, luciferase, 10K MLSCN set, TLR/RLR signaling modifier project, primary screen (AID 602276;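 active = inhibition at or above 50% at 10 µM; inactive = inhibition below 50%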;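 also: firefly luciferase from ISG56 promoter only with Renilla not read in this screen; 0% = Sendai virus plus DMSO and 100% = medium plus DMSO without virus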); details: HEK293 RL24 IRF3 luciferase reporter, at 10 µM, stronger effect = higher value
[8] = TLR3 IRF3 reporter activation blockers – cell-based, poly I:C stimulus, luciferase, 10K MLSCN set, primary screen (AID 602277;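 active = inhibition of the reporter signal at or above 50%; inactive = inhibition below 50%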); details: HEK293-TLR3 RL24 IRF3 luciferase reporter, at 10 µM, stronger effect = higher value

Compound	cell count [1]	inhibition [1]	inhibition of aggregation [2]	nuclei count [2] [%]	inhibition [3]	nuclei count [3] [%]	fluorescence slope [4]	NADPH fluorescence slope [5]	fluorescence slope [6]	inhibition [7]	inhibition [8]
COc1ccc(CC(=O)NCc2cccs2)cc1	568	-20.6% (inactive)	-32.4% (inactive)	103	-83.1% (inactive)	140	-0.399 (inactive)	0.000126 (inactive)	0.0067 (inactive)	31% (inactive)	16.3% (inactive)
CC(c1ccco1)N(C(=O)COc1ccc(Cl)cc1Cl)c1ccccn1 (centres undefined)	720	2.4% (inactive)	-4.8% (inactive)	96	-108% (inactive)	119	-0.466 (inactive)	-6.4e-05 (inactive)	0.00469 (inactive)	2.26% (inactive)	-73.7% (inactive)
O=C(Nc1c(-c2ccccc2)nc2ccccn12)c1ccco1	466	-7.2% (inactive)	8.4% (inactive)	103	13.2% (inactive)	109	-0.56 (inactive)	4.7e-05 (inactive)	0.00475 (inactive)	-7.17% (inactive)	-12.7% (inactive)
Cc1nc(SCC(=O)NCc2ccco2)c2c(C)c(C)sc2n1	709	-4% (inactive)	15.2% (inactive)	85.7	-4.2% (inactive)	112	-0.558 (inactive)	-3.9e-05 (inactive)	0.00596 (inactive)	17.4% (inactive)	17.9% (inactive)
O=C(NCc1nnc(SCC(=O)N2CCCCCC2)o1)c1ccco1	595	-15.7% (inactive)	12.1% (inactive)	124	-52.2% (inactive)	106	-0.516 (inactive)	-2.1e-05 (inactive)	0.00384 (inactive)	6.86% (inactive)	11% (inactive)
O=C(CN1C(=O)c2cccc3cccc1c23)N1CCN(c2ccccc2)CC1	512	-50% (inactive)	2.8% (inactive)	108	-27.9% (inactive)	101	-0.127 (inactive)	-6.1e-06 (inactive)	0.00738 (inactive)	-2.31% (inactive)	2.78% (inactive)
COc1ccc(Cc2nn3c(-c4cc(OC)c(OC)c(OC)c4)nnc3s2)cc1	552	7.6% (inactive)	17.4% (inactive)	95.1	20.8% (inactive)	103	-0.254 (inactive)	-2.7e-05 (inactive)	0.00585 (inactive)	14.7% (inactive)	-1.58% (inactive)
CCOc1ccc(-c2noc(-c3ccncc3)n2)cc1OCC	807	1.7% (inactive)	33.6% (inactive)	106	-21.2% (inactive)	117	-0.533 (inactive)	4e-05 (inactive)	0.023 (active)	4.12% (inactive)	-4.62% (inactive)
CCOc1ccccc1-c1nc(-c2ccc(NC(=O)Cc3ccccc3OC)cc2)no1	484	-5% (inactive)	-2.4% (inactive)	87.4	-54.6% (inactive)	111	-0.527 (inactive)	-3.1e-05 (inactive)	0.0078 (inactive)	-18.2% (inactive)	-34.8% (inactive)
Oc1ccc2[nH]cnc2c1CN1CCCCC1	405	2.2% (inactive)	5.5% (inactive)	88.7	8% (inactive)	95.1	-0.569 (inactive)	-0.000119 (inactive)	0.00526 (inactive)	15.4% (inactive)	25.1% (inactive)
O=C(CCN1CCN(C(=O)c2ccco2)CC1)Nc1ccc(F)cc1	356	-2.6% (inactive)	-11.1% (inactive)	87.1	-78.7% (inactive)	108	-0.459 (inactive)	0.000122 (inactive)	0.00658 (inactive)	11.5% (inactive)	20.2% (inactive)
CCCn1c(SCC(=O)NCCc2ccccc2)nnc1-c1ccccn1	501	-7.9% (inactive)	12.6% (inactive)	103	-28.9% (inactive)	104	-0.543 (inactive)	-4.4e-05 (inactive)	0.00518 (inactive)	3.67% (inactive)	12.4% (inactive)
COc1cc2[nH]c(=O)n(CCCCCC(=O)N3CCN(c4ccccn4)CC3)c(=O)c2cc1OC	195	17.8% (inactive)	6% (inactive)	100	28.9% (inactive)	92.1	-0.216 (inactive)	-2.4e-05 (inactive)	0.00687 (inactive)	19.6% (inactive)	-1.9% (inactive)
COC(=O)C1=C(C)N(c2ccc(C(=O)OC)cc2)C(=O)C1	734	4% (inactive)	-26.4% (inactive)	87.2	23.7% (inactive)	105	-0.567 (inactive)	-4e-05 (inactive)	0.00678 (inactive)	16.3% (inactive)	6.55% (inactive)
